Data taken from ChEMBL document CHEMBL1255259, “Phosphorothioate-modified oligodeoxynucleotides inhibit human cytomegalovirus replication by blocking virus entry” (Antimicrob Agents Chemother, 2008).
Active and inactive are the calls of the source. The calls are words filed in the database; no cut-off is given here.

Tests used:
[1] = test system: Human betaherpesvirus 5; test: Antimicrobial activity against 0.1 uM compound pretreated Human cytomegalovirus AD169 infected in HELF assessed as reduction in viral titer at 4 degC; type: functional, organism-based
In short: (§1)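 HCMV AD169 (10^4 PFU) incubated with ODN at 0.1 μM at 4 or 37°C for various times; samples then diluted to bring ODN below an antivirally active level; residual infectivity titrated by plaque assay on HELF. Means ± SD of three independent experiments.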

[2] = Cytotoxicity against HELF assessed as cell viability by MTT assay after 6 days at <=10 uM; type: cell-based; conditions: human, 144 h
In short: (§2)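 HELF exposed to rising ODN concentrations (up to 10 μM) for 6 days; viable cells measured by MTT. CC50 taken as concentration that cuts viability to 50%.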

[3] = Cytotoxicity against HELF assessed as cell viability after 6 days by MTT assay; type: cell-based; conditions: human, HELF cells; in short: as §2
[4] = test system: Human betaherpesvirus 5; test: Antimicrobial activity against Human cytomegalovirus AD169 infected in 0.1 uM compound pretreated HELF assessed as inhibition of viral replication measured after 6 days post-infection; type: functional, organism-based
In short: (§3)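 HELF pretreated with ODN 1 h before infection with HCMV AD169 (MOI 1); ODN kept in medium after 2 h adsorption at 37°C. At 6 days p.i., cells plus supernatants sonicated and titrated by plaque assay on HELF; plaques counted microscopically, expressed as PFU/ml (log10) or % of control. IC50/IC90 by linear regression; duplicate wells, three independent experiments, means ± SD.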

[5] = test system: Human betaherpesvirus 5; test: Antimicrobial activity against Human cytomegalovirus AD169 infected in 1 uM compound pretreated HELF assessed as inhibition of viral replication measured after 6 days post-infection; type: functional, organism-based; in short: as §3
[6] = test system: Human betaherpesvirus 5; test: Antimicrobial activity against 0.1 uM compound pretreated Human cytomegalovirus AD169 infected in HELF assessed as reduction in viral titer 37 degC; type: functional, organism-based; in short: as §1
[7] = test system: Human betaherpesvirus 5; test: Antimicrobial activity against Human cytomegalovirus AD169 infected in compound pretreated HELF assessed as inhibition of viral replication measured after 6 days post-infection; type: functional, organism-based; conditions: Human betaherpesvirus 5, AD169, HELF; in short: as §3

IC50 [7] [µM]	IC90 [7] [µM]	SMILES	inhibition [1]	Activity [2]	CC50 at 144 h [3] [µM]	inhibition [4]	inhibition [5]	inhibition [6]
0.14	3.6	Cc1cn([C@H]2C[C@H](OP(=O)(O)OC[C@H]3O[C@@H](n4ccc(N)nc4=O)[C@H](O)[C@@H]3OP(=O)(O)OC[C@H]3O[C@@H](n4cnc5c(=O)[nH]c(N)nc54)[C@H](O)[C@@H]3OP(=O)(O)OC[C@H]3O[C@@H](n4cc(C)c(=O)[nH]c4=O)C[C@@H]3OP(=O)(O)OC[C@H]3O[C@@H](n4ccc(N)nc4=O)[C@H](O)[C@@H]3OP(=O)(O)OC[C@H]3O[C@@H](n4cnc5c(=O)[nH]c(N)nc54)[C@H](O)[C@@H]3OP(=O)(O)OC[C@H]3O[C@@H](n4cnc5c(=O)[nH]c(N)nc54)[C@H](O)[C@@H]3OP(O)(=S)OC[C@H]3O[C@@H](n4cnc5c(=O)[nH]c(N)nc54)[C@H](O)[C@@H]3OP(O)(=S)OC[C@H]3O[C@@H](n4cnc5c(=O)[nH]c(N)nc54)[C@H](O)[C@@H]3OP(O)(=S)OC[C@H]3O[C@@H](n4cnc5c(=O)[nH]c(N)nc54)[C@H](O)[C@@H]3OP(O)(=S)OC[C@H]3O[C@@H](n4cnc5c(=O)[nH]c(N)nc54)[C@H](O)[C@@H]3OP(O)(O)=S)[C@@H](COP(=O)(O)O[C@H]3[C@@H](O)[C@H](n4cnc5c(N)ncnc54)O[C@@H]3COP(=O)(O)O[C@H]3[C@@H](O)[C@H](n4cnc5c(=O)[nH]c(N)nc54)O[C@@H]3COP(=O)(O)O[C@H]3[C@@H](O)[C@H](n4ccc(N)nc4=O)O[C@@H]3COP(=O)(O)O[C@H]3[C@@H](O)[C@H](n4cnc5c(N)ncnc54)O[C@@H]3COP(=O)(O)O[C@H]3[C@@H](O)[C@H](n4cnc5c(=O)[nH]c(N)nc54)O[C@@H]3COP(=O)(O)O[C@H]3[C@@H](O)[C@H](n4cnc5c(=O)[nH]c(N)nc54)O[C@@H]3COP(=O)(O)O[C@H]3[C@@H](O)[C@H](n4cnc5c(=O)[nH]c(N)nc54)O[C@@H]3COP(O)(=S)O[C@H]3[C@@H](O)[C@H](n4cnc5c(=O)[nH]c(N)nc54)O[C@@H]3COP(O)(=S)O[C@H]3[C@@H](O)[C@H](n4cnc5c(=O)[nH]c(N)nc54)O[C@@H]3CO)O2)c(=O)[nH]c1=O (some centres not stated)	inactive	Non-toxic	> 10	Active	Active	inactive
0.2	> 5	Cc1cn([C@H]2C[C@H](OP(O)(=S)OC[C@H]3O[C@@H](n4cc(C)c(=O)[nH]c4=O)C[C@@H]3OP(O)(O)=S)[C@@H](OOP(O)(=S)O[C@H]3[C@@H](O)[C@H](n4ccc(N)nc4=O)O[C@@H]3COP(O)(=S)O[C@H]3[C@@H](O)[C@H](n4cnc5c(=O)[nH]c(N)nc54)O[C@@H]3COP(O)(=S)O[C@H]3[C@@H](O)[C@H](n4cnc5c(N)ncnc54)O[C@@H]3COP(O)(=S)O[C@H]3[C@@H](O)[C@H](n4cnc5c(=O)[nH]c(N)nc54)O[C@@H]3COP(O)(=S)O[C@H]3C[C@H](n4cc(C)c(=O)[nH]c4=O)O[C@@H]3COP(O)(=S)O[C@H]3[C@@H](O)[C@H](n4ccc(N)nc4=O)O[C@@H]3COP(O)(=S)O[C@H]3[C@@H](O)[C@H](n4ccc(N)nc4=O)O[C@@H]3COP(O)(=S)O[C@H]3C[C@H](n4cc(C)c(=O)[nH]c4=O)O[C@@H]3COP(O)(=S)O[C@H]3C[C@H](n4cc(C)c(=O)[nH]c4=O)O[C@@H]3COP(O)(=S)O[C@H]3[C@@H](O)[C@H](n4ccc(N)nc4=O)O[C@@H]3COP(O)(=S)O[C@H]3[C@@H](O)[C@H](n4cnc5c(=O)[nH]c(N)nc54)O[C@@H]3COP(O)(=S)O[C@H]3[C@@H](O)[C@H](n4cnc5c(N)ncnc54)O[C@@H]3COP(O)(=S)O[C@H]3[C@@H](O)[C@H](n4cnc5c(=O)[nH]c(N)nc54)O[C@@H]3COP(O)(=S)O[C@H]3C[C@H](n4cc(C)c(=O)[nH]c4=O)O[C@@H]3COP(O)(=S)O[C@H]3[C@@H](O)[C@H](n4cnc5c(N)ncnc54)O[C@@H]3COP(O)(=S)O[C@H]3[C@@H](O)[C@H](n4ccc(N)nc4=O)O[C@@H]3COP(O)(=S)O[C@H]3[C@@H](O)[C@H](n4ccc(N)nc4=O)O[C@@H]3COP(O)(=S)O[C@H]3C[C@H](n4cc(C)c(=O)[nH]c4=O)O[C@@H]3CO)O2)c(=O)[nH]c1=O (some centres not stated)	inactive	Non-toxic	> 10	Active	Active	inactive
3.8	> 10	Cc1cn([C@H]2C[C@H](OP(=O)(O)O)[C@@H](COP(=O)(O)O[C@H]3C[C@H](n4cc(C)c(=O)[nH]c4=O)O[C@@H]3COP(=O)(O)O[C@H]3[C@@H](O)[C@H](n4cnc5c(=O)[nH]c(N)nc54)O[C@@H]3COP(=O)(O)O[C@H]3[C@@H](O)[C@H](n4ccc(N)nc4=O)O[C@@H]3COP(=O)(O)O[C@H]3C[C@H](n4cc(C)c(=O)[nH]c4=O)O[C@@H]3COP(=O)(O)O[C@H]3[C@@H](O)[C@H](n4cnc5c(=O)[nH]c(N)nc54)O[C@@H]3COP(=O)(O)O[C@H]3C[C@H](n4cc(C)c(=O)[nH]c4=O)O[C@@H]3COP(=O)(O)O[C@H]3C[C@H](n4cc(C)c(=O)[nH]c4=O)O[C@@H]3COP(=O)(O)O[C@H]3C[C@H](n4cc(C)c(=O)[nH]c4=O)O[C@@H]3COP(=O)(O)O[C@H]3C[C@H](n4cc(C)c(=O)[nH]c4=O)O[C@@H]3COP(=O)(O)O[C@H]3[C@@H](O)[C@H](n4cnc5c(=O)[nH]c(N)nc54)O[C@@H]3COP(=O)(O)O[C@H]3[C@@H](O)[C@H](n4ccc(N)nc4=O)O[C@@H]3COP(=O)(O)O[C@H]3C[C@H](n4cc(C)c(=O)[nH]c4=O)O[C@@H]3COP(=O)(O)O[C@H]3[C@@H](O)[C@H](n4cnc5c(=O)[nH]c(N)nc54)O[C@@H]3COP(=O)(O)O[C@H]3C[C@H](n4cc(C)c(=O)[nH]c4=O)O[C@@H]3COP(=O)(O)O[C@H]3C[C@H](n4cc(C)c(=O)[nH]c4=O)O[C@@H]3COP(=O)(O)O[C@H]3C[C@H](n4cc(C)c(=O)[nH]c4=O)O[C@@H]3COP(=O)(O)O[C@H]3C[C@H](n4cc(C)c(=O)[nH]c4=O)O[C@@H]3COP(=O)(O)O[C@H]3[C@@H](O)[C@H](n4cnc5c(=O)[nH]c(N)nc54)O[C@@H]3COP(=O)(O)O[C@H]3[C@@H](O)[C@H](n4ccc(N)nc4=O)O[C@@H]3COP(=O)(O)O[C@H]3C[C@H](n4cc(C)c(=O)[nH]c4=O)O[C@@H]3COP(=O)(O)O[C@H]3[C@@H](O)[C@H](n4cnc5c(=O)[nH]c(N)nc54)O[C@@H]3COP(=O)(O)O[C@H]3[C@@H](O)[C@H](n4ccc(N)nc4=O)O[C@@H]3COP(=O)(O)O[C@H]3C[C@H](n4cc(C)c(=O)[nH]c4=O)O[C@@H]3CO)O2)c(=O)[nH]c1=O	inactive	Non-toxic	> 10	Active	Active	inactive
0.1	3.2	Cc1cn([C@H]2C[C@H](OP(O)(=S)OC[C@H]3O[C@@H](n4ccc(N)nc4=O)[C@H](O)[C@@H]3OP(O)(=S)OC[C@H]3O[C@@H](n4cnc5c(=O)[nH]c(N)nc54)[C@H](O)[C@@H]3OP(O)(=S)OC[C@H]3O[C@@H](n4cc(C)c(=O)[nH]c4=O)C[C@@H]3OP(O)(=S)OC[C@H]3O[C@@H](n4ccc(N)nc4=O)[C@H](O)[C@@H]3OP(O)(=S)OC[C@H]3O[C@@H](n4cnc5c(=O)[nH]c(N)nc54)[C@H](O)[C@@H]3OP(O)(=S)OC[C@H]3O[C@@H](n4cc(C)c(=O)[nH]c4=O)C[C@@H]3OP(O)(=S)OC[C@H]3O[C@@H](n4cc(C)c(=O)[nH]c4=O)C[C@@H]3OP(O)(=S)OC[C@H]3O[C@@H](n4cc(C)c(=O)[nH]c4=O)C[C@@H]3OP(O)(=S)OC[C@H]3O[C@@H](n4cc(C)c(=O)[nH]c4=O)C[C@@H]3OP(O)(=S)OC[C@H]3O[C@@H](n4ccc(N)nc4=O)[C@H](O)[C@@H]3OP(O)(=S)OC[C@H]3O[C@@H](n4cnc5c(=O)[nH]c(N)nc54)[C@H](O)[C@@H]3OP(O)(=S)OC[C@H]3O[C@@H](n4cnc5c(=O)[nH]c(N)nc54)[C@H](O)[C@@H]3OP(O)(=S)OC[C@H]3O[C@@H](n4ccc(N)nc4=O)[C@H](O)[C@@H]3OP(O)(=S)OC[C@H]3O[C@@H](n4cnc5c(=O)[nH]c(N)nc54)[C@H](O)[C@@H]3OP(O)(=S)OC[C@H]3O[C@@H](n4ccc(N)nc4=O)[C@H](O)[C@@H]3OP(O)(=S)OC[C@H]3O[C@@H](n4cnc5c(=O)[nH]c(N)nc54)[C@H](O)[C@@H]3OP(O)(=S)OC[C@H]3O[C@@H](n4ccc(N)nc4=O)[C@H](O)[C@@H]3OP(O)(=S)OC[C@H]3O[C@@H](n4cnc5c(=O)[nH]c(N)nc54)[C@H](O)[C@@H]3OP(O)(=S)OC[C@H]3O[C@@H](n4ccc(N)nc4=O)[C@H](O)[C@@H]3OP(O)(=S)OC[C@H]3O[C@@H](n4ccc(N)nc4=O)[C@H](O)[C@@H]3OP(O)(=S)OC[C@H]3O[C@@H](n4cnc5c(=O)[nH]c(N)nc54)[C@H](O)[C@@H]3OP(O)(O)=S)[C@@H](CO)O2)c(=O)[nH]c1=O (some centres not stated)	inactive	Non-toxic	> 10	Active	Active	inactive
